This note sets out measurements from ChEMBL document CHEMBL3779892, “Increasing the binding affinity of VEGFR-2 inhibitors by extending their hydrophobic interaction with the active site: Design, synthesis and biological evaluation of 1-substituted-4-(4-methoxybenzyl)phthalazine derivatives” (Eur J Med Chem, 2016).

One data set has as its system CCRF-CEM. Put plainly: Growth inhibition of human CCRF-CEM cells at 10 uM after 48 hrs by sulforhodamine B assay. The data set is classed as functional. Conditions: read-out: GI. In outline: (§1)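 Run at NCI on the 60-line panel. Cells grown in RPMI 1640 with 5% FBS and 2 mM L-glutamine, plated at 5000–40,000 cells/well by doubling time, and held 24 h at 37 °C before dosing. Drug (DMSO stock) given at a single final 10 µM in triplicate wells for 48 h. Adherent cells fixed with cold TCA (10% final), suspension cells with 16% TCA. SRB stain read at 515 nm. Percent growth from Tz, C and Ti.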
For orientation: In SRB staining, fixed cells bind dye roughly in proportion to their protein.

Data set [1] in a line: Growth inhibition of human MOLT4 cells at 10 uM after 48 hrs by sulforhodamine B assay. The data set is classed as functional. The settings on record: MOLT-4, 48 h, read-out: GI. In outline:
as §1

A further data set has as its system SR. Kind of data set: Growth inhibition of human SR cells at 10 uM after 48 hrs by sulforhodamine B assay. The data set is classed as functional. Conditions: read-out: GI. In outline:
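NCI-60 screen. Cells were grown in RPMI 1640 with 5% FBS and 2 mM L-glutamine, plated at 5000–40,000 cells/well and held 24 h at 37 °C, 5% CO2. Single 10 µM final dose from DMSO stock, triplicate wells, 48 h. Settled cells were fixed with 80% TCA (16% final) and stained with 0.4% SRB. Dye was solubilized in 10 mM Tris and read at 515 nm. Growth was calculated against time-zero and untreated wells.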

For another data set, the system named is A549. Kind of data set: Growth inhibition of human A549 cells at 10 uM after 48 hrs by sulforhodamine B assay. The data set is classed as functional. The settings on record: A549, 48 h, read-out: GI. In outline: as §1
The nature of data set [2]: Growth inhibition of human HOP62 cells at 10 uM after 48 hrs by sulforhodamine B assay. The data set is classed as functional. Conditions: HOP-62, 48 h, read-out: GI. Summed up: as §1
Data set [3] is described as follows: Growth inhibition of human HCC2998 cells at 10 uM after 48 hrs by sulforhodamine B assay. The data set is classed as functional. Conditions: HCC 2998, 48 h, read-out: GI. Summed up:
as §1

Data set [4] can be described thus: Growth inhibition of human HCT116 cells at 10 uM after 48 hrs by sulforhodamine B assay. Conditions: HCT-116, 48 h, read-out: GI. The data set is classed as functional. Summed up: as §1
A short description of data set [5]: Growth inhibition of human SW620 cells at 10 uM after 48 hrs by sulforhodamine B assay. The data set is classed as functional. The settings on record: SW-620, 48 h, read-out: GI. Summed up: (§2)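 NCI-60 panel, adherent cells grown in RPMI 1640 with 5% FBS and 2 mM L-glutamine, plated at 5000–40,000 cells/well and preincubated 24 h at 37 °C, 5% CO2. 10 µM final compound from DMSO stock, triplicate wells, 48 h. Fixed with cold TCA (10% final, 60 min, 4 °C) and stained with 0.4% SRB. Absorbance read at 515 nm; growth calculated against time-zero and control wells.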

The nature of data set [6]: Growth inhibition of human SF539 cells at 10 uM after 48 hrs by sulforhodamine B assay. The data set is classed as functional. The settings on record: SF-539, 48 h, read-out: GI. Summed up: as §1
In a further data set the test system is M14. Kind of data set: Growth inhibition of human M14 cells at 10 uM after 48 hrs by sulforhodamine B assay. The data set is classed as functional. The settings on record: M14, 48 h, read-out: GI. In outline:
as §1

A further data set deals with MDA-MB-435. Put plainly: Growth inhibition of human MDA-MB-435 cells at 10 uM after 48 hrs by sulforhodamine B assay. The data set is classed as functional. The settings on record: MDA-MB-435, 48 h, read-out: GI. In outline:
as §1

The next data set concerns SK-MEL-28. Kind of data set: Growth inhibition of human SK-MEL-28 cells at 10 uM after 48 hrs by sulforhodamine B assay. The settings on record: SK-MEL-28, 48 h, read-out: GI. The data set is classed as functional. In outline: as §1
A short description of data set [7]: Growth inhibition of human UACC257 cells at 10 uM after 48 hrs by sulforhodamine B assay. The data set is classed as functional. The settings on record: UACC-257, 48 h, read-out: GI. In outline: as §2
Data set [8] can be described thus: Growth inhibition of human UACC62 cells at 10 uM after 48 hrs by sulforhodamine B assay. The data set is classed as functional. Conditions: UACC-62, 48 h, read-out: GI. Summed up:
as §2

A short description of data set [9]: Growth inhibition of human SKOV3 cells at 10 uM after 48 hrs by sulforhodamine B assay. The data set is classed as functional. Conditions: SK-OV-3, 48 h, read-out: GI. Summed up:
as §1

Data set [10] in a line: Growth inhibition of human Caki1 cells at 10 uM after 48 hrs by sulforhodamine B assay. The data set is classed as functional. Conditions: CAKI-1, 48 h, read-out: GI. In outline:
as §1

Data set [11] is described as follows: Growth inhibition of human RXF393 cells at 10 uM after 48 hrs by sulforhodamine B assay. The data set is classed as functional. Conditions: RXF 393, 48 h, read-out: GI. In outline:
as §1

The test system of another data set is SN12C. Kind of data set: Growth inhibition of human SN12C cells at 10 uM after 48 hrs by sulforhodamine B assay. Conditions: read-out: GI. The data set is classed as functional. Summed up:
as §1

Data set [12] in a line: Growth inhibition of human TK10 cells at 10 uM after 48 hrs by sulforhodamine B assay. The data set is classed as functional. Conditions: TK-10, 48 h, read-out: GI. Summed up:
as §2

Data set [13] is described as follows: Growth inhibition of human PC3 cells at 10 uM after 48 hrs by sulforhodamine B assay. The data set is classed as functional. The settings on record: PC-3, 48 h, read-out: GI. In outline:
as §1

The nature of data set [14]: Growth inhibition of human Hs 578T cells at 10 uM after 48 hrs by sulforhodamine B assay. The data set is classed as functional. The settings on record: read-out: GI. Summed up:
as §1

For the next data set, the target named is serum albumin (Bos taurus, UniProt P02769). Kind of data set: Binding affinity to bovine serum albumin at pH 7.4 at 25 degC by equilibrium dialysis method. The data set is classed as ADME. Conditions: cattle, read-out: PB (converted).
Chain of serum albumin (P02769 whole entry): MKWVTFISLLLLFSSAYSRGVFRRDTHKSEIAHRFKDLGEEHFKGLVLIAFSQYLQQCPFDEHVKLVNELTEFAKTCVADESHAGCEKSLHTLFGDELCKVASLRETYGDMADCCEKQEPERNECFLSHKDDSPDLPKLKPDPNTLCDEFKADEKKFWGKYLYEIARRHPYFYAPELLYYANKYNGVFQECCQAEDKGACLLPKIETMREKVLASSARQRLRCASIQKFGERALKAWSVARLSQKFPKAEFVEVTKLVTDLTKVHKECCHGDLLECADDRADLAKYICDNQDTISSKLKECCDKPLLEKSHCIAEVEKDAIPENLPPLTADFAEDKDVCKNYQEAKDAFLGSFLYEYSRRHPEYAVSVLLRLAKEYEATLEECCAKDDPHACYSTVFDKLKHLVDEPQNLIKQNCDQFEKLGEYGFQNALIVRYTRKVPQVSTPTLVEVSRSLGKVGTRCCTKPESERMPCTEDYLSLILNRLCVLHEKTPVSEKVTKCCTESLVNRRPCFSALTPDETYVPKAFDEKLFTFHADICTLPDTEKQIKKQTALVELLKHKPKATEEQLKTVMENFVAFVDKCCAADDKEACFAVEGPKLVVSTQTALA

On to `COc1ccc(Cc2nnc(Nc3ccc(NC(=O)Nc4cccc(Cl)c4)cc3)c3ccccc23)cc1`, for which the inhibition of growth at 10 µM is 41% with CCRF-CEM; under 30% in data set [1]; under 30% in the data set with SR; 35% in the data set with A549; under 30% in [2]; under 30% in data set [3]. The inhibition of growth at 10 µM was 37% in [4]; under 30% in [5]; under 30% in data set [6]; under 30% in the data set with M14; under 30% with MDA-MB-435; under 30% in the data set on SK-MEL-28. The inhibition of growth at 10 µM in data set [7] was under 30%; in data set [8], under 30%; in data set [9], under 30%; in data set [10], under 30%; in data set [11], 40%; with SN12C it was under 30%. Besides, the inhibition of growth at 10 µM was under 30% in data set [12], 32% in data set [13] and under 30% in data set [14].

Regarding `COc1ccc(Cc2nnc(Nc3ccc(NC(=O)Nc4ccc(OC)cc4)cc3)c3ccccc23)cc1`, the fraction unbound at serum albumin was 0.921. For the same molecule, the inhibition of growth at 10 µM is 40% in the data set on CCRF-CEM; 47% in data set [1]; 39% with SR; under 30% in the data set on A549; 33% in data set [2]; under 30% in [3]. Also, the inhibition of growth at 10 µM was 34% in data set [4]; under 30% in [5]; 49% in data set [6]; under 30% with M14; under 30% in the data set on MDA-MB-435; under 30% in the data set on SK-MEL-28. Moreover, the inhibition of growth at 10 µM in data set [7] was under 30%; in [8] it was under 30%; in data set [9] it was under 30%; in [10], under 30%; in [11] it was 100%; in the data set with SN12C it was under 30%. The inhibition of growth at 10 µM in data set [12] was under 30%; in [13] it was 30%; in data set [14], 96%.

For the molecule `COc1ccc(Cc2nnc(Nc3ccc(NC(=O)Nc4cccc(OC)c4)cc3)c3ccccc23)cc1`, the inhibition of growth at 10 µM (in the data set with CCRF-CEM; in [1]; with SR; with A549; in data set [2]; in [3]) was under 30% throughout. Further, the inhibition of growth at 10 µM is under 30% in [4]; under 30% in data set [5]; 35% in data set [6]; under 30% in the data set with M14; under 30% with MDA-MB-435; under 30% in the data set with SK-MEL-28. For the same molecule, the inhibition of growth at 10 µM in data set [7] was under 30%; in data set [8], under 30%; in [9], under 30%; in [10], under 30%; in data set [11], 50%; in the data set with SN12C it was under 30%. Besides, the inhibition of growth at 10 µM is under 30% in data set [12], under 30% in data set [13] and 50% in [14].

On to `COc1ccc(Cc2nnc(Nc3ccc(NC(=O)Nc4ccc(Cl)c(C(F)(F)F)c4)cc3)c3ccccc23)cc1`, for which the inhibition of growth at 10 µM is 55% with CCRF-CEM; 50% in [1]; 40% in the data set on SR; 48% in the data set with A549; under 30% in [2]; under 30% in data set [3]. Also, the inhibition of growth at 10 µM in data set [4] was 53%; in data set [5] it was under 30%; in [6], under 30%; with M14 it was 40%; in the data set with MDA-MB-435, 35%; in the data set on SK-MEL-28, under 30%. For the same molecule, the inhibition of growth at 10 µM in [7] was under 30%; in data set [8], under 30%; in [9], 38%; in [10] it was under 30%; in data set [11] it was 72%; in the data set with SN12C, under 30%. Besides, the inhibition of growth at 10 µM in data set [12] was under 30%; in data set [13], 45%; in [14], 48%.

Consider `COc1ccc(Cc2nnc(Nc3ccc(NC(=O)Nc4ccc(Cl)cc4)cc3)c3ccccc23)cc1`, for which the inhibition of growth at 10 µM was 42% in the data set on CCRF-CEM; 44% in [1]; 40% in the data set on SR; 33% in the data set on A549; under 30% in data set [2]; under 30% in data set [3]. The inhibition of growth at 10 µM is 42% in [4]; under 30% in data set [5]; 41% in data set [6]; 30% in the data set with M14; under 30% with MDA-MB-435; under 30% in the data set on SK-MEL-28. Also, the inhibition of growth at 10 µM is under 30% in data set [7]; under 30% in data set [8]; under 30% in data set [9]; under 30% in data set [10]; 79% in [11]; under 30% in the data set on SN12C. For the same molecule, the inhibition of growth at 10 µM in data set [12] is under 30%; in [13] it was 31%; in data set [14], 75%.
